{
  "source": "ChEMBL document CHEMBL3259808",
  "about": "“Optimization of antitrypanosomatid agents: identification of nonmutagenic drug candidates with in vivo activity” (J Med Chem, 2014)",
  "key": {"[1]": {"test": "Selectivity index, ratio of IC50 for African green monkey Vero cells to IC50 for Trypanosoma cruzi Sylvio X-10 amastigotes", "assay_type": "toxicity, cell-based", "settings": "read-out: Ratio IC50", "outline": "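VERO cytotoxicity: cells exposed 48 h at 37 °C, 5% CO2 to serial dilutions from a maximum of 2000 μM (DMSO stocks; DMSO <0.1% control); growth inhibition read by MTT at 570 nm. Amastigote IC50: Sylvio X-10-infected VERO cells, five doses, infected cells counted among 300 (Giemsa), quadruplicate, three experiments, sigmoidal fit. SI = IC50 VERO / IC50 amastigote.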"}, "[2]": {"test": "Selectivity index, ratio of IC50 for mouse J774.1 cells to IC50 for Trypanosoma cruzi Sylvio X-10 amastigotes", "assay_type": "toxicity", "settings": "read-out: Ratio IC50", "outline": "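J774.1 macrophages grown in DMEM with 10% heat-inactivated FCS and allowed to attach 48 h, then exposed 48 h at 37 °C to 12.5–400.0 μM. Triplicates. MTT 0.1 mg/mL for 3 h, read at 560 nm; IC50 by linear regression against the solvent control. SI = IC50 J774.1 / parasite IC50 (Sylvio X-10 amastigotes or Tulahuen 2 epimastigotes, the latter measured by A600 growth inhibition at day 5).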"}, "[3]": {"system": "Trypanosoma cruzi", "test": "Antitrypanosomal activity against Trypanosoma cruzi Y trypomastigotes assessed as growth inhibition at 25 uM after 48 hrs by microscopic analysis relative to control", "assay_type": "functional", "settings": "read-out: GI", "outline": "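Blood was collected by cardiac puncture, with sodium citrate, from BALB/c mice 7 days after infection. Compound was dissolved in minimal DMSO and diluted in PBS (final 25 μM). Drug solution was mixed with infected blood (about 10⁶ parasites/mL) in triplicate, shaken 10 min at room temperature, then held at 4 °C for 48 h. Parasites were counted microscopically against untreated infected blood. Gentian violet 250 μg/mL was the reference.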"}, "[4]": {"system": "Salmonella typhimurium", "test": "Mutagenic activity in Salmonella typhimurium TA98 at 5 to 400 ug/plate by Ames test in presence of mouse liver S9 fraction", "assay_type": "toxicity, organism-based", "settings": "salmonella enterica subsp. enterica serovar typhimurium", "outline": "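Ames plate-incorporation assay with S. typhimurium TA98 in Vogel-Bonner E minimal glucose agar. Toxicity toward the bacteria was checked first. DMSO solutions were run in triplicate at five consecutive third-dilutions, starting at the highest non-toxic dose. Positive controls were 4-nitro-o-phenylenediamine (20.0 μg/plate) and 2-aminofluorene (10.0 μg/plate); DMSO was the negative control. Revertants were counted manually. A compound was called mutagenic when revertants were at least twice the negative control at two or more consecutive doses.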"}, "[5]": {"system": "Salmonella typhimurium", "test": "Mutagenic activity in Salmonella typhimurium TA100 at 0.003 to 0.2 ug/plate by Ames test", "assay_type": "toxicity, organism-based", "settings": "salmonella enterica subsp. enterica serovar typhimurium", "outline": "(§1)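 Direct plate incubation on minimal glucose agar (Vogel-Bonner E). Compound toxicity to the bacteria was checked first. DMSO solutions were tested at five consecutive 3-fold dilutions, starting from the highest non-toxic dose, in triplicate, without metabolic activation. DMSO served as negative control. Revertants were counted manually; mutagenic = revertants at least double the negative control at two or more consecutive doses.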"}, "[6]": {"system": "Salmonella typhimurium", "test": "Mutagenic activity in Salmonella typhimurium TA100 at 0.003 to 0.2 ug/plate by Ames test in presence of mouse liver S9 fraction", "assay_type": "toxicity, organism-based", "settings": "salmonella enterica subsp. enterica serovar typhimurium", "outline": "(§2)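 Plate-incorporation Ames test on minimal glucose agar with 500 μL Aroclor-treated mouse liver S9 added. DMSO solutions were tested at five consecutive 3-fold dilutions from the highest non-toxic dose, in triplicate, with a DMSO negative control. Revertants were counted manually; a compound was scored mutagenic when revertants were at least twice the negative control for two or more consecutive doses.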"}, "[7]": {"system": "Salmonella typhimurium", "test": "Mutagenic activity in Salmonella typhimurium TA102 at 3.09 to 250 ug/plate by Ames test", "assay_type": "toxicity, organism-based", "settings": "salmonella enterica subsp. enterica serovar typhimurium", "outline": "as §1"}, "[8]": {"system": "Salmonella typhimurium", "test": "Mutagenic activity in Salmonella typhimurium TA102 at 3.09 to 250 ug/plate by Ames test in presence of mouse liver S9 fraction", "assay_type": "toxicity, organism-based", "settings": "salmonella enterica subsp. enterica serovar typhimurium", "outline": "as §2"}, "[9]": {"system": "Salmonella typhimurium", "test": "Mutagenic activity in Salmonella typhimurium TA1535 at 3.09 to 250 ug/plate by Ames test", "assay_type": "toxicity, organism-based", "settings": "salmonella enterica subsp. enterica serovar typhimurium", "outline": "as §1"}, "[10]": {"system": "Salmonella typhimurium", "test": "Mutagenic activity in Salmonella typhimurium TA1535 at 3.09 to 250 ug/plate by Ames test in presence of mouse liver S9 fraction", "assay_type": "toxicity, organism-based", "settings": "salmonella enterica subsp. enterica serovar typhimurium", "outline": "as §2"}, "[11]": {"system": "Salmonella typhimurium", "test": "Mutagenic activity in Salmonella typhimurium TA1537 at 3.09 to 250 ug/plate by Ames test", "assay_type": "toxicity, organism-based", "settings": "salmonella enterica subsp. enterica serovar typhimurium", "outline": "as §1"}, "[12]": {"test": "Stability of the compound in aqueous solution assessed as compound remaining at 1 mM at pH 7.4 after 1 hr by TLC analysis", "assay_type": "physicochemical", "settings": "aqueous solution, pH 7.4; read-out: Stability", "outline": "(§3)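 DMSO stocks diluted to final 1 mM in KCl·HCl pH 1.0, citrate pH 6.0, Tris·HCl pH 7.4 or borax·HCl pH 9.0 buffer. Incubated 1 h at 37 °C, then ethyl acetate extracts checked by TLC for decomposition products.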"}, "[13]": {"test": "Stability of the compound in aqueous solution assessed as compound remaining at 1 mM at pH 9 after 1 hr by TLC analysis", "assay_type": "physicochemical", "settings": "aqueous solution, pH 9; read-out: Stability", "outline": "as §3"}, "[14]": {"test": "Stability of the compound in aqueous solution assessed as compound remaining at 1 mM at pH 1 after 1 hr by TLC analysis", "assay_type": "physicochemical", "settings": "read-out: Stability", "outline": "as §3"}, "[15]": {"test": "Stability of the compound in aqueous solution assessed as compound remaining at 1 mM at 37 degC after 1 hr by TLC analysis in presence of rat liver cytosolic fraction", "assay_type": "ADME", "settings": "cytosol, 1000 µM", "outline": "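Rat liver cytosolic (100 000g supernatant) and microsomal (100 000g pellet, washed and resuspended in Tris·HCl) fractions, fresh or stored at −80 °C; protein measured by BCA. Compound incubated with the fraction 1 h at 37 °C and analysed by TLC of extracts.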"}, "[16]": {"test": "Stability of the compound in eumulgin HRE 40, sodium oleate, soya phosphatidylcholine, cholesterol, and phosphate buffer at pH 7.4 at 4 degC", "assay_type": "physicochemical", "outline": "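Storage stability of the compound in vehicle V2, a microemulsion of surfactant (Eumulgin HRE 40/sodium oleate/soya phosphatidylcholine, 10%), cholesterol oil phase (10%) and pH 7.4 phosphate buffer (80%), followed over 1 week at 4 °C.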"}, "[17]": {"system": "Mus musculus", "test": "Toxicity in BALB/c mouse assessed as mortality at 100 mg/kg/day, po for 14 days", "assay_type": "organism-based", "set-up": "route oral", "settings": "in vivo, 336 h", "outline": "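Uninfected female BALB/c mice (n = 2/group) received intragastric gavage daily for 14 days in saline/Tween 80 (4:1). They were weighed and monitored daily, then sacrificed for macroscopic necropsy of organs.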"}, "[18]": {"system": "Trypanosoma cruzi", "test": "Antitrypanosomal activity against Trypanosoma cruzi CL Brener infected in BALB/c mouse assessed as mouse survival at 107 umol/kg/day, po for 14 days administered in saline and tween 80 measured up to 60 days relative to control", "assay_type": "functional", "outline": "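Male BALB/c mice (30 days old, 25–30 g, SPF) infected i.p.; daily intragastric gavage for 14 days, starting day 6 postinfection, in saline/Tween 80 (4:1 v/v); n = 8/group; vehicle-only control. Parasitemia counted by hemocytometer in tail-vein blood; survival followed to 65 days postinfection.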"}},
  "data": [
    {"smiles": "Br.C=CCn1c(-c2ccc(Cl)cc2)cs\\c1=N/N=C/C=C/c1ccco1.O", "values": [
      {"measurement": "selectivity ratio", "setting": "[1]", "value": "> 1000"},
      {"measurement": "selectivity ratio", "setting": "[2]", "value": "> 200"},
      {"measurement": "inhibition of growth at 25 µM", "setting": "[3]", "value": 70, "unit": "%"},
      {"measurement": "Activity", "setting": "[4]", "value": "Non-toxic"},
      {"measurement": "Activity", "setting": "[5]", "value": "Non-toxic"},
      {"measurement": "Activity", "setting": "[6]", "value": "Non-toxic"},
      {"measurement": "Activity", "setting": "[7]", "value": "Non-toxic"},
      {"measurement": "Activity", "setting": "[8]", "value": "Non-toxic"},
      {"measurement": "Activity", "setting": "[9]", "value": "Non-toxic"},
      {"measurement": "Activity", "setting": "[10]", "value": "Non-toxic"},
      {"measurement": "Activity", "setting": "[11]", "value": "Non-toxic"},
      {"measurement": "remaining at 1 h, 1000 µM", "setting": "[12]", "value": "> 95", "unit": "%"},
      {"measurement": "remaining at 1 h, 1000 µM", "setting": "[13]", "value": "> 95", "unit": "%"},
      {"measurement": "remaining at 1 h, 1000 µM", "setting": "[14]", "value": 90, "unit": "%"},
      {"measurement": "Stability", "setting": "[15]", "value": "Stable"},
      {"measurement": "Stability", "setting": "[16]", "value": "Stable"},
      {"measurement": "Activity", "setting": "[17]", "value": "Non-toxic"},
      {"measurement": "survival at 107 µmol/kg", "setting": "[18]", "value": 75, "unit": "%"}
    ]}
  ]
}
